Bioassay records as filed in PubChem BioAssay.
The list is not random: actives were taken first. Their share in the collection is about 5.2%.
EBNA-1 inh: blocks EBNA-1 binding to DNA; EBNA-1 DNA binding, fluorescence polarization; inhibition, % at 14.8 µM; actives 0.34% (n = 300,000); in the data active = inhibition above about 28%
M18AAP inhibitor: PfM18AAP enzyme inhibition. recombinant PfM18AAP, H-Glu-NHMec fluorogenic cleavage. actives 1.2% (n = 290,000). inhibition, % at 7.35 µM;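 active = inhibition above the campaign mean inhibition over all tested compounds plus 3 SD, cut at about 28% in these data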;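 note: 0% = plate median of test compound wells and 100% = 2 mM ZnCl2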
NS3 helicase inh: HCV NS3 helicase inhibition; NS3 helicase DNA unwinding, Cy5 molecular beacon fluorescence; actives 0.56% (n = 290,000); AID 1800; inhibition, % at 10.9 µM;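 active = inhibition above the mean of all tested compounds plus 3 SD, set per campaign, cut at about 35% in these data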;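 note: 0% = DMSO wells and 100% = thioflavine S control wells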
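Compound dosing – single dose, 10.9 µM nominal final, DMSO 0.8% final · System – NS3 helicase fragment of HCV · Buffer or medium – MOPS pH 6.5, MgCl2, DTT, Tween20, BSA · Signal – Cy5 beacon fluorescence read at start and 1 h · Also added – annealed dual-labelled DNA beacon duplex, ATP-started · Schedule – 1 h at 25 °C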
HCV core dimer: HCV core protein dimerization inhibition. actives 0.33% (n = 300,000). TR-FRET GST/Flag-core106 dimerization, 1536-well. inhibition, % at 5 µM;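 active = inhibition above the mean of all tested compounds plus 3 SD, set per screening campaign, cut at about 45% in these data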
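Assay system: Tagged HCV core106 pair (GST and Flag) | Buffer or medium: KF-containing HEPES buffer, pH 7.45, DTT, CHAPS, BSA | Also added: Eu donor and XL665 acceptor anti-tag antibodies | Dosing: One concentration, 5 µM, in 0.5% DMSO | Timing: 4 h at 22.5 °C | Technique: TR-FRET 671 and 617 nm emission | Repeats: Singlicate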
ALR H2O2 inh: inhibitors of human sulfhydryl oxidase ALR; inhibition, % (test concentration not listed); purified ALR, DTT oxidation, H2O2 HRP-luminol luminescence; actives 3.8% (n = 290,000);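 active = mean replicate inhibition above about 79%, with every replicate also reaching it, limit read from the data; inconclusive = only one of the two criteria met; inactive = mean below limit and not every replicate reaching it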
Target sequence (P55789 whole entry, looked up): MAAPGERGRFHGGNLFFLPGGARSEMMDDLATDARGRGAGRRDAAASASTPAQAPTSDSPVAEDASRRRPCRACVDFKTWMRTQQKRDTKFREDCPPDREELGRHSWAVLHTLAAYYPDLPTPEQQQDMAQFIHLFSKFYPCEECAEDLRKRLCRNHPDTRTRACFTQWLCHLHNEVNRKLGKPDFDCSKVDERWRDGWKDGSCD
ZTA DNA inh: ZTA (EBV) inhibition in EBNA-1 counter-screen. ZTA-DNA binding, fluorescence polarization. P03206. AID 2234. actives 0.15% (n = 320,000). inhibition, % at 11 µM; in the data active = inhibition above about 33%
Target sequence (P03206 whole entry, looked up): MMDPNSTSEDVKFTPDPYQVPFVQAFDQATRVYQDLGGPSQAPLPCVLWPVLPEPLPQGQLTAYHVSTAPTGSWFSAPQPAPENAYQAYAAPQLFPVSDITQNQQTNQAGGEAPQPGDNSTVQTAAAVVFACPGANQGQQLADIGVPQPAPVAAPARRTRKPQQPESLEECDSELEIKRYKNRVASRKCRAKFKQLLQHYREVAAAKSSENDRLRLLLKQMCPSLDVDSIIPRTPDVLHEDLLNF
* = called active by the depositor; ? = inconclusive; . = not tested or not shown.

SMILES	EBNA-1 inh	M18AAP inhibitor	NS3 helicase inh	HCV core dimer	ALR H2O2 inh	ZTA DNA inh
O=C(CC1C(=O)NCCN1Cc1ccccc1)NCCN1CCCCC1=O (stereo not given)	-12	-10	4	-6	-17	-6
CN1C(=O)N(CC(=O)Nc2sccc2C(N)=O)C(=O)C12CCCCC2	.	.	.	.	20	-2
NC(=O)C1CCCN(C(=O)c2ccc3c(c2)NC(=O)CS3)C1 (stereo not given)	.	.	.	.	-1	5
O=C(N/N=C/c1ccc(O)cc1)/C(=C/c1ccccc1)CCO	-7	2	1	-7	100*	4
OC[C@H]1O[C@H](OCc2ccccc2)[C@H](O[C@@H]2OC[C@@H](O)[C@H](O)[C@H]2O)[C@@H](O)[C@@H]1O	11	.	.	0	-11	13
O=C(Nc1ccc(Br)cc1Cl)NC1CC1	6	2	-1	-9	-9	18
Nc1n[nH]c(N)c1N=Nc1ccc(F)cc1	-10	-8	4	-13	86*	-18
Cc1csc(NC(=O)CSc2nncc(=O)n2N)n1	-9	22	10	-1	98*	1
NC(=O)c1ccccc1NC(=O)c1ccoc1	10	-2	5	-8	-14	-3
Cn1cnc2cc(NCc3ccccc3O)ccc21	-7	10	9	-12	87*	-23
COc1ccccc1CNC(=O)CS(=O)Cc1nc(-c2ccccc2C)oc1C (stereo not given)	1	0	-6	-7	99*	5
COc1ccc(CNC(=S)Nc2ccc3nc(N4CCOCC4)cc(C)c3c2)cc1	-5	0	-21	5	99*	0
COc1cc(/C=N/NC(=O)C(=O)/C=C2\NC(C)(C)Cc3ccccc32)ccc1O	-13	4	-10	2	82*	-24
CCOc1c(Cl)cc(/C=C/C(=O)N(CC)CC(=O)NCc2cccs2)cc1OC	-14	.	.	-6	-2	7
CCC(C)NC(=O)c1ccc(CSCc2ccccc2Cl)o1 (stereo not given)	4	4	5	14	36	6
Cc1cccc(OCCC(=O)Nc2ccc(C)c(S(=O)(=O)N3CCCCC3)c2)c1	4	-5	3	4	-21	17
CCN(CC)c1ccc(/C=N/Nc2ccc(C)cc2)c(O)c1	0	11	12	4	45	12
CCNC(=O)CN(c1ccc(Oc2ccccc2)cc1)S(=O)(=O)c1ccccc1	-2	9	-5	-7	-7	-20
COc1ccc(CNc2nc3ccccc3n2C(C)C)c(O)c1	-6	-2	-9	-7	99*	6
Cc1nnc(SCC(=O)c2c(N)n(C3CC3)c(=O)[nH]c2=O)n1-c1ccccc1	.	.	.	.	0	-4
COc1ccc(CNC(=O)c2cccc3c2C(=O)N(CC2CCCO2)C3)cc1 (stereo not given)	-1	-3	4	-18	88*	-13
O=C(N/N=C/c1ccc([N+](=O)[O-])o1)c1cc(-c2ccc(-c3ccccc3)cc2)nc2ccccc12	0	23	-8	67*	-5	-8
COc1ccc(NC(=O)C2C3C=CC4(O3)C2C(=O)N(CCN2CCCCC2C)C4C(=O)NC2CCCCC2)cc1 (stereo not given)	-12	0	-8	-4	-16	-3
COC(=O)Cc1c(C)nc2nc(NCc3cccc([N+](=O)[O-])c3)[nH]n2c1=O	0	-4	0	-1	89*	15
COC(=O)/C=C/C(=O)N1CCN(c2ccccc2)CC1	-3	-6	-4	0	97*	12
SMILES	EBNA-1 inh	M18AAP inhibitor	NS3 helicase inh	HCV core dimer	ALR H2O2 inh	ZTA DNA inh
O=C(C1CCC(CNc2c(N3CCOCC3)c(=O)c2=O)CC1)N1CCN(c2ccccc2)CC1 (stereo not given)	6	8	-12	6	87*	0
COCCCNc1nc2ccccc2nc1NS(=O)(=O)c1cc(Cl)ccc1Cl	-15	-4	-6	4	3	-10
COc1cc(C(=O)Oc2c(OC)cc(C(=S)N3CCOCC3)cc2OC)cc(OC)c1OC	2	1	-5	13	-4	11
COC(=O)c1sc(-c2ccccc2)cc1NC(=O)C1CC1	4	-1	4	13	-9	6
C/C(=N\NC(=O)c1c(C)nc2ccccn12)c1ccc(O)cc1O	-3	29*	5	-16	-9	-13
CCN1CCN(CNC(=O)c2cnccn2)CC1	-2	3	3	0	-4	1
Cc1ccc(-c2n[nH]c(=S)n2/N=C/C=C/c2ccccc2[N+](=O)[O-])cc1	7	7	0	8	2	-5
CN(C)c1ccc(NC(=O)COC(=O)CCC(=O)c2ccc(F)cc2)cc1	5	2	2	-1	97*	0
O=c1c2ccccc2cnn1Cc1n[nH]c(=S)n1-c1cc(Cl)cc(Cl)c1	1	30*	2	-2	33	-10
Cc1ccc(SCC(=O)NCCN2C(=O)CSC2=O)c(C)c1	12	0	-4	-3	-18	18
CC(=O)NC(CC(=O)N(C)C1CCCCC1)c1ccccc1 (stereo not given)	-6	2	-9	2	-20	16
CC1(C)CC(=O)N(CC(=O)NCc2ccccc2)c2ccccc2S1(=O)=O	0	-12	-2	1	.	-4
CCC(/C=C1\Sc2ccc(OC)cc2N1CC)=C\c1sc2ccc(OC)cc2[n+]1CCCS(=O)(=O)[O-]	56*	23	8	-368	97*	104*
C[n+]1c2n(c3ccccc31)N=C(c1ccc(-c3ccccc3)cc1)CS2	-3	-4	-26	-1	99*	-4
OCCN1CCN(C2CCC(c3ccc(F)cc3)c3ccc(F)cc32)CC1 (stereo not given)	-19	.	.	-3	.	1
CCNCc1ccc(OCc2ccccc2F)c(OC)c1	-5	-15	-6	-4	.	-18
CCS(=O)(=O)CCSc1nc2ccccc2s1	1	-7	-2	-2	99*	12
CCOC(=O)C1CCN(C(=O)CN(c2ccc(OC)cc2)S(=O)(=O)c2c(C)nn(C)c2C)CC1	0	-9	1	-1	.	-3
Cc1cc(C)nc(OC(=O)c2c(Cl)cc(Cl)cc2Cl)n1	-10	-2	-5	4	-3	-7
CC(=O)c1c(C)[nH]c(C(=O)OCC(=O)Nc2nnc(-c3ccccc3)o2)c1C	.	.	.	.	.	-6
CCOC(=O)c1c(C)c(C(=O)N2CCN(C(=O)c3ccco3)CC2)c(C)n1C	-5	0	-5	0	-1	-2
CC(=N)C1=C(O)CC(c2ccccc2)CC1=O (stereo not given)	-1	1	7	-4	-1	-1
O=C(CCS(=O)(=O)c1ccccc1)NC1CCCCC1	1	-12	14	-9	84*	0
CC(=O)c1ccc(NC(=O)CSc2ccc(-c3sc(C)nc3C)nn2)cc1	-12	-11	6	-7	99*	5
CSCc1ccc(C(=O)NC2CC(C)(C)Cc3c2cnn3-c2ccc(F)cc2)o1 (stereo not given)	6	1	0	12	94*	-1
CCCOC(c1ccccc1)(c1ccc(C(F)(F)F)cc1)C(Oc1nc(C)cc(C)n1)C(=O)O (stereo not given)	6	0	25	7	96*	-7
O=C(CNc1ccc(Br)cc1)c1ccc(Br)s1	-1	13	-3	11	.	5
COc1ccc(-c2nc(CS(=O)(=O)CC(=O)NC3CCCCCC3)c(C)o2)cc1	-10	0	-5	-3	99*	10
